The text below walks through data of article PMC9729583 (Antiviral Research, 2022).

For one series, the system named is Calu-3 cells. Put plainly: PrestoBlue cytotoxicity assay. The note with it: Calu-3, 48 h incubation. The series is classed as cell-based, human. An outline of the steps: (§1)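 Calu-3 cells were grown per ATCC recommendations and seeded in 96-well plates. After 24 h, medium was replaced with serially diluted test compound for 48 h. Cells were then incubated 2 h with 5% PrestoBlue and fluorescence read at ex 555/em 585 nm. Viability was expressed as % of vehicle-treated cells. At least three independent experiments were run.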

Series [1] deals with mNG-SARS-CoV-2. The experiment in a line: microbe, parasite or virus in culture. Type of series: cell-based.
In series [2] the test system is mNG-SARS-CoV-2. The experiment in a line: microbe, parasite or virus in culture. The series is classed as cell-based. As to conditions: for % Inhibition: 50 µM; for inhibition at 50 µM: Severe acute respiratory syndrome coronavirus 2, Calu-3.
For another series, the system named is SARS-CoV-2 Omicron BA.1. Put plainly: dose-response against SARS-CoV-2 Omicron BA.1 in Calu-3 cells. The series is classed as cell-based.
The test system of series [3] is wild-type SARS-CoV-2. As to conditions: cited from earlier work.
The target of another series is 3CLpro (Severe acute respiratory syndrome coronavirus 2, UniProt P0DTD1). The experiment in a line: 3CLpro enzymatic assay. The series is classed as biochemical, SARS-CoV-2. As to conditions: data not shown.
Series [4] is described as follows: PrestoBlue cytotoxicity assay. The note with it: human, Calu-3 cells. Type of series: cell-based, human. Summed up:
as §1

For series [5], the system named is mNG-SARS-CoV-2. Put plainly: microbe, parasite or virus in culture. Type of series: cell-based. The source holds these as a separate data set.
In series [6] the test system is wild-type SARS-CoV-2. As to conditions: Huh-7.5 cells ref Dittmar et al., 2021; cited from earlier work.
The mark [7] stands for this setting: Severe acute respiratory syndrome coronavirus 2, Calu-3, read-out: BA.1 (EC50) Nuc, Calu-3, nucleocapsid staining.
Where [8] appears, read: Severe acute respiratory syndrome coronavirus 2, Calu-3, read-out: BA.1 (EC50) dsRNA, Calu-3, dsRNA staining.
Where [9] appears, read: Severe acute respiratory syndrome coronavirus 2, Calu-3.

pEC50: −log10 of the molar value. Read-outs that look alike come from different tables or passages of the source.

For `CC(=O)O[C@H]1CC[C@]2(C)[C@H]3CC[C@]4(C)Oc5oc(C)cc(=O)c5C[C@H]4[C@]3(C)CC[C@H]2C1(C)C` [chevalone C], the CC50 with Calu-3 cells was found to be 93 µM. The pEC50 in the series on mNG-SARS-CoV-2 [1] was 5.38. In the series with mNG-SARS-CoV-2 [2], the “% Inhibition” value is reported as 100%.

`N[C@H](CNc1nc(-c2ccncc2)nc2sc3c(c12)CCCC3)Cc1ccccc1` [CRT0066854]: the pEC50 in the series with SARS-CoV-2 Omicron BA.1 (read-out: BA.1 (EC50) Nuc, Calu-3, nucleocapsid staining) was 6.52; in the series on SARS-CoV-2 Omicron BA.1 (read-out: BA.1 (EC50) dsRNA, Calu-3, dsRNA staining) it was 7.00.

Turning to `CC(C)C[C@H](NC(=O)OCc1ccccc1)C(=O)N[C@@H](CC1CCNC1=O)C(O)S(=O)(=O)O` (stereo partly drawn) [GC376], the pEC50 in the series with wild-type SARS-CoV-2 [3] (Vero E6 cells ref Dampalla et al., 2021) is 6.64; in the series on wild-type SARS-CoV-2 [3] (Vero E6 cells ref Fu et al., 2020), 6.15; in the series on mNG-SARS-CoV-2 [1] it was 6.32.

Turning to `C=C1C[C@@]23CC[C@H]4[C@@](C)(CCC[C@@]4(C)C(=O)O)[C@@H]2CC[C@@H]1C3` [kaur-16-en-18-oic acid], in the series on Calu-3 cells, the CC50 was > 100 µM. Besides, the pEC50 in the series with mNG-SARS-CoV-2 [1] was 4.82. Besides, in the series with mNG-SARS-CoV-2 [2], the “% Inhibition” value is on record as 100%.

Turning to `CCC/C=C/C=C/C(=O)O[C@H]1/C(=C/C(=O)OC)C[C@H]2C[C@H]([C@@H](C)O)OC(=O)C[C@H](O)C[C@@H]3C[C@H](OC(C)=O)C(C)(C)[C@](O)(C[C@@H]4C/C(=C/C(=O)OC)C[C@H](/C=C/C(C)(C)[C@]1(O)O2)O4)O3` [bryostatin, bryostatin-1], the pEC50 is 6.65 in the series with SARS-CoV-2 Omicron BA.1 (setting [7]) and 6.28 with SARS-CoV-2 Omicron BA.1 (setting [8]).

As to `CC1(O)O[C@@H](n2c3ccccc3c3c4c(c5c6ccccc6[nH]c5c32)CNC4=O)C[C@@H](N)[C@H]1O` (stereo partly drawn) [holyrine B], at 3CLpro, the “activity against 3CLpro” value is “neither holyrine A nor B presented activity against 3CLpro”.

Consider `C=C1C[C@H]2[C@@](C)(C(=O)C(O)=C3C(C)(C)C(=O)CC[C@@]32C)[C@@H]2C(=O)O[C@@](C)(C(=O)OC)C(=O)[C@@]12C` [terretonin A], for which the CC50 at 48 h in series [4] was > 100 µM. In addition, the pEC50 in the series with mNG-SARS-CoV-2 [1] is 5.14. Further, in the series with mNG-SARS-CoV-2 [2], the inhibition at 50 µM worked out at 82%.

`C=CC(C)(C)c1[nH]c2ccccc2c1-c1c(O)c(OC)c2c(c1OC)O[C@H]1Nc3ccccc3[C@@]21O` [giluterrin] had a CC50 in the series with Calu-3 cells of 72 µM. The pEC50 with mNG-SARS-CoV-2 [1] is 5.26.

Turning to `CC(C)=CCc1cc(-c2coc3c(CC=C(C)C)c(O)ccc3c2=O)ccc1O` [erysubin F], the CC50 at 48 h in series [4] is > 100 µM. The compound further showed a pEC50 in the series with mNG-SARS-CoV-2 [1] (setting [9]) of 4.34. Further, the inhibition at 50 µM with mNG-SARS-CoV-2 [2] was determined as 100%.

For the compound `C[C@@H]1CC[C@@]2(OC1)O[C@H]1C[C@H]3[C@@H]4CC[C@@H]5CC(=O)CC[C@]5(C)[C@H]4CC(=O)[C@]3(C)[C@@]1(O)[C@@H]2C` [asparacemosone B], in the series on Calu-3 cells, the half-maximal cytotoxic concentration (CC50) was > 100 µM. This compound had a pEC50 in the series on mNG-SARS-CoV-2 [1] of 5.39. Moreover, the “% Inhibition” value in the series on mNG-SARS-CoV-2 [2] is on record as 83%.

As for `COc1ccc2c(c1)c(C1=C(c3c[nH]c4ccccc34)C(=O)NC1=O)cn2CCCN(C)C` [Gö6983], in the series with SARS-CoV-2 Omicron BA.1, the “effect on SARS-CoV-2 BA.1 infection” value is reported as “dramatic increase in susceptibility of cells to SARS-CoV-2 BA.1”.

Turning to `CC(=O)O[C@H]1CC[C@]2(C)[C@H]3CC[C@]4(C)Oc5cc(C)oc(=O)c5C[C@H]4[C@]3(C)CC[C@H]2C1(C)C` [chevalone B], in the series on Calu-3 cells, the CC50 is > 100 µM. In addition, in the series with mNG-SARS-CoV-2 [1], the pEC50 was 5.35. In addition, the “% Inhibition” value with mNG-SARS-CoV-2 [2] was 95%.

Take `Cc1cc(O)c(C=O)c2c1C(=O)Oc1c(cc3c(c1C)C(=O)CC(C)(C)O3)O2` [mollicellin B]: in [4], the CC50 at 48 h was > 100 µM. The pEC50 with mNG-SARS-CoV-2 [1] is 5.17. For the same compound, the inhibition at 50 µM in the series on mNG-SARS-CoV-2 [2] is 100%.

Turning to `CC1(C)C=Cc2c(cc3occ(-c4ccc(O)cc4)c(=O)c3c2O)O1` [alpinumisoflavone], the CC50 at 48 h in [4] is > 100 µM. Moreover, in the series on mNG-SARS-CoV-2 [2], the inhibition at 50 µM was 100%.

`CCC(CC)COC(=O)[C@H](C)N[P@](=O)(OC[C@H]1O[C@@](C#N)(c2ccc3c(N)ncnn23)[C@H](O)[C@@H]1O)Oc1ccccc1` [RDV, remdesivir]: the pEC50 in the series on mNG-SARS-CoV-2 [5] (Severe acute respiratory syndrome coronavirus 2, Huh-7.5.1, read-out: EC50 (mNG)) is 8.44; with mNG-SARS-CoV-2 [5] (Severe acute respiratory syndrome coronavirus 2, Huh-7.5.1, read-out: EC50 (nucleocapsid staining)) it was 8.12; with wild-type SARS-CoV-2 [6] it was 8.70.

On to `CC(C)=CCc1cc([C@@H]2CC(=O)c3c(O)cc(O)c(CC=C(C)C)c3O2)cc(CC=C(C)C)c1O` [5-hydroxysophoranone], for which the CC50 in the series on Calu-3 cells is > 100 µM. In the series with mNG-SARS-CoV-2 [1], this compound had a pEC50 of 4.69. Besides, in the series with mNG-SARS-CoV-2 [2], the “% Inhibition” value is listed as 100%.

For `CC(C)=CCC/C(C)=C/Cc1c(O)cc2oc3c(O)cccc3c(=O)c2c1O` [mangostinone], the CC50 at 48 h in series [4] is > 100 µM. Also, the pEC50 in the series with mNG-SARS-CoV-2 [1] was 4.55. The inhibition at 50 µM in the series on mNG-SARS-CoV-2 [2] was found to be 92%.

As for `CC(=O)O[C@@]12C[C@@H](C)[C@@]3(O)[C@@H](C=C(CO)C[C@]4(O)C(=O)C(C)=C[C@@H]34)[C@@H]1C2(C)C` [prostratin], the pEC50 is 4.94 in the series on SARS-CoV-2 Omicron BA.1 (setting [7]) and 5.30 in the series with SARS-CoV-2 Omicron BA.1 (setting [8]).

In the case of piperbonin A, in the series with Calu-3 cells, the CC50 is > 100 µM. Moreover, in the series with mNG-SARS-CoV-2 [1], the pEC50 is 5.44. Also, the “% Inhibition” value with mNG-SARS-CoV-2 [2] worked out at 100%.

Consider crotonolide F, for which the half-maximal cytotoxic concentration (CC50) in the series on Calu-3 cells was > 100 µM. This compound also gave a pEC50 in the series with mNG-SARS-CoV-2 [1] of 5.09. Also, the “% Inhibition” value in the series with mNG-SARS-CoV-2 [2] amounted to 97%.

For the compound knecorticosanone G, the CC50 with Calu-3 cells was > 100 µM. The pEC50 with mNG-SARS-CoV-2 [1] is 5.46. Moreover, in the series on mNG-SARS-CoV-2 [2], the “% Inhibition” value turned out to be 100%.

For the compound artahongkongene B, in the series on Calu-3 cells, the CC50 was > 100 µM. Also, the pEC50 with mNG-SARS-CoV-2 [1] is 4.66. Besides, the “% Inhibition” value with mNG-SARS-CoV-2 [2] came out at 81%.

For the compound `O=c1cc(-c2ccccc2)oc2cc(O)cc(O)c12` [chrysin], the CC50 at 48 h in [4] was > 100 µM. In the series on mNG-SARS-CoV-2 [1] (setting [9]), the pEC50 is 4.73. In the series on mNG-SARS-CoV-2 [2], this compound displayed an inhibition at 50 µM of 99%.

In the case of `Cn1c2ccccc2c2c3c(c4c5ccccc5n(CCC#N)c4c21)CNC3=O` [Gö6976], the “effect on SARS-CoV-2 BA.1 infection” value with SARS-CoV-2 Omicron BA.1 was “dramatic increase in susceptibility of cells to SARS-CoV-2 BA.1”.

`COc1cc([C@H]2OC[C@]3(O)[C@@H](c4ccc(O)c(OC)c4)OC[C@H]23)ccc1O` [8-hydroxypinoresinol]: the CC50 in the series on Calu-3 cells was > 100 µM. This compound also showed a pEC50 in the series with mNG-SARS-CoV-2 [1] of 4.61. Further, the “% Inhibition” value in the series with mNG-SARS-CoV-2 [2] is 82%.

For the compound `C/C=C(/C)C(=O)O[C@H]1C(C)=C[C@]23C(=O)[C@@H](C=C(CO)[C@@H](O)[C@]12O)[C@H]1[C@@H](C[C@H]3C)C1(C)C` [PEP 005], the values for the pEC50 in the series with SARS-CoV-2 Omicron BA.1 (setting [7]) and in the series with SARS-CoV-2 Omicron BA.1 (setting [8]) were 6.15 and 5.82, respectively.

Consider `COc1cc(-c2cc3c(c(=O)o2)C[C@]2(O)[C@@]4(C)C(=O)C=CC(C)(C)[C@]4(O)CC[C@@]2(C)O3)cc(OC)c1OC` [territrem B], for which the CC50 at 48 h in series [4] is > 100 µM. The compound further showed a pEC50 in the series on mNG-SARS-CoV-2 [1] of 5.18. Besides, in the series on mNG-SARS-CoV-2 [2], the inhibition at 50 µM came to 100%.

For asparacemosone A, in the series with Calu-3 cells, the CC50 is > 100 µM. For the same compound, the pEC50 with mNG-SARS-CoV-2 [1] was 4.69. Moreover, the “% Inhibition” value in the series on mNG-SARS-CoV-2 [2] was determined as 95%.

Take `CC(C)=CCC[C@](C)(O)[C@H]1CC[C@]2(C)[C@@H]1CC[C@@H]1[C@@]3(C)CCC(=O)C(C)(C)[C@@H]3CC[C@]12C` [dipterocarpol]: the CC50 at 48 h in series [4] is > 100 µM. Also, the pEC50 with mNG-SARS-CoV-2 [1] is 5.52. Moreover, in the series on mNG-SARS-CoV-2 [2], at 50 µM the inhibition was 99%.

`COc1c2ccoc2c(OCC=C(C)C)c2oc(=O)ccc12` [phellopterin]: in series [4], it took 93 µM to reach half-maximal cytotoxicity (CC50 at 48 h). The pEC50 in the series with mNG-SARS-CoV-2 [1] was 5.20. In addition, in the series with mNG-SARS-CoV-2 [2], the inhibition at 50 µM came out at 96%.

In the case of acetyl hyrtiosal, the CC50 in the series on Calu-3 cells is > 100 µM. This compound had a pEC50 with mNG-SARS-CoV-2 [1] of 5.71. Moreover, in the series with mNG-SARS-CoV-2 [2], the “% Inhibition” value is 97%.

2-butylchrysin: the CC50 with Calu-3 cells was > 100 µM. The compound also gave a pEC50 in the series on mNG-SARS-CoV-2 [1] of 4.74. Moreover, in the series with mNG-SARS-CoV-2 [2], the “% Inhibition” value was 95%.
